From publication PMC5363680 (Molecular Therapy. Nucleic Acids, 2017)

What was measured:
[1] = system: luc2 gene in U87 MG-luc2 cells; assay: luc2 gene downregulation after CPP-mediated siRNA delivery; format: cell-based, human; settings: MR30, 25 nM siRNA, 10% FBS media, 24 hr post treatment
proteinase = proteinase (Parengyodontium album, UniProt P06873); assay: Coincubation of CPP with proteinase, peptide fragments by UPLC; format: in vitro ADME; settings: coincubation of CPP with the enzyme, 2 hr at 37°C, data not shown
U87 cells [2] = assay: Neutral red lyso-toxicity assay, serum-free conditions; format: cell-based, human; settings: reduced serum media, 6 hr, CPP and CPP/siRNA complexes at higher concentrations
In short: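 U87 cells grown 24 hr in serum-containing medium, then medium replaced by complexes or peptide diluted 1:10 in reduced-serum medium. Controls were untreated cells, 10 μM chloroquine and cell-free wells. Neutral red dye added and incubated 6 hr at 37°C, 5% CO2. Cells then washed with PBS, detection solution added for 10 min, absorbance read at 540 nm and normalized to controls.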

Proteinase K = Proteinase K (Parengyodontium album, UniProt P06873); assay: Proteinase K degradation of CPP/siRNA complexes, PicoGreen read-out; format: in vitro ADME; settings: PF6 at MR10, same charge ratio as other CPPs
U87 cells [3] = assay: LDH leakage; format: cell-based, human; settings: reduced serum media, 6 hr, complexes and free peptide at a higher concentration
In short: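 U87 cells grown 24 hr in serum-containing medium, then switched to serum-free conditions: medium removed and complexes or free peptide added, diluted 1:10 in medium. Controls were untreated cells, 0.1% Triton X-100 and cell-free wells. After 6 hr at 37°C, 5% CO2, LDH activity (CytoTox-ONE) was measured per kit protocol and normalized to controls.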

Chain of Proteinase K (P06873 106-384): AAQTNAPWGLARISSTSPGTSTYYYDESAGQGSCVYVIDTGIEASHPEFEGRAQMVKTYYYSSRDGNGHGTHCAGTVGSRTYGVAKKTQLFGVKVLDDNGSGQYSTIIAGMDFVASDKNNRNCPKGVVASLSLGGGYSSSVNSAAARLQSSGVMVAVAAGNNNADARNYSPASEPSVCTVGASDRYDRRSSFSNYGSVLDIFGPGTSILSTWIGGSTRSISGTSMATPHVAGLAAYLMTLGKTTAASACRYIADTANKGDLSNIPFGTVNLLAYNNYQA
Chain of proteinase (P06873 106-384): as above

Stearyl-AGYLLGKINLKALAALAKKIL-NH2 [PF6]
downregulation of luc2 gene at MR30 [1]: 80%
degradation of CPP by the proteinase (proteinase): lack of a considerable increase of detectable peptide fragments
Neutral red assay (lyso-toxicity) (U87 cells [2]): showed toxic and/or buffering effects
stability to proteinase, times higher than with other tested CPPs (Proteinase K): 10–20 times
LDH leakage (U87 cells [3]): led to LDH leakage
